Experimental data as given in ChEMBL document CHEMBL2157880, “Synthesis, antimycobacterial and antibacterial activity of ciprofloxacin derivatives containing a N-substituted benzyl moiety” (2012).
Values after ≈ are worked out from the molar mass of the structure shown.

Key:
Format in all cases: functional
[1] = test system: Enterococcus faecium; assay: Antibacterial activity against Enterococcus faecium 10-6 after 18 to 24 hrs by NCCLS method
Method in brief: (§1)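 Standard NCCLS (M100-S11) MIC testing against Gram-positive and Gram-negative strains. Plates were incubated at 35 °C for 18–24 h. The MIC was read as the lowest concentration giving complete inhibition of visible bacterial growth.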

[2] = test system: Mycobacterium tuberculosis; assay: Antimycobacterial activity against Mycobacterium tuberculosis H37Rv ATCC 27294 by microplate alamar blue assay
Method in brief: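 Microplate Alamar Blue fluorescence assay on strain H37Rv ATCC 27294. MIC was the lowest concentration cutting fluorescence by ≥90% against the mean of replicate bacterium-only controls.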

[3] = test system: Escherichia coli; assay: Antibacterial activity against extended spectrum beta-lactamases producing Escherichia coli 10-4 after 18 to 24 hrs by NCCLS method; method in brief: as §1
[4] = test system: Klebsiella pneumoniae; assay: Antibacterial activity against extended spectrum beta-lactamases producing Klebsiella pneumoniae 10-3 after 18 to 24 hrs by NCCLS method; method in brief: as §1
[5] = test system: Staphylococcus epidermidis; assay: Antibacterial activity against methicillin-sensitive Staphylococcus epidermidis 10-11 after 18 to 24 hrs by NCCLS method; method in brief: as §1
[6] = test system: Staphylococcus aureus; assay: Antibacterial activity against methicillin-sensitive Staphylococcus aureus 10-13 after 18 to 24 hrs by NCCLS method; method in brief: as §1
[7] = test system: Klebsiella pneumoniae; assay: Antibacterial activity against extended spectrum beta-lactamases producing Klebsiella pneumoniae 10-2 after 18 to 24 hrs by NCCLS method; method in brief: as §1
[8] = test system: Klebsiella pneumoniae; assay: Antibacterial activity against extended spectrum beta-lactamases producing Klebsiella pneumoniae 10-1 after 18 to 24 hrs by NCCLS method; method in brief: as §1
[9] = test system: Pseudomonas aeruginosa; assay: Antibacterial activity against Pseudomonas aeruginosa 10-5 after 18 to 24 hrs by NCCLS method; method in brief: as §1
[10] = test system: Escherichia coli; assay: Antibacterial activity against Escherichia coli 10-2 after 18 to 24 hrs by NCCLS method; method in brief: as §1
[11] = test system: Pseudomonas aeruginosa; assay: Antibacterial activity against Pseudomonas aeruginosa 10-18 after 18 to 24 hrs by NCCLS method; method in brief: as §1
[12] = test system: Pseudomonas aeruginosa; assay: Antibacterial activity against Pseudomonas aeruginosa 10-15 after 18 to 24 hrs by NCCLS method; method in brief: as §1
[13] = test system: Staphylococcus aureus; assay: Antibacterial activity against methicillin-sensitive Staphylococcus aureus 10-14 after 18 to 24 hrs by NCCLS method; method in brief: as §1
[14] = test system: Enterococcus faecalis; assay: Antibacterial activity against Enterococcus faecalis 10-6 after 18 to 24 hrs by NCCLS method; method in brief: as §1
[15] = test system: Escherichia coli; assay: Antibacterial activity against Escherichia coli 10-3 after 18 to 24 hrs by NCCLS method; method in brief: as §1
[16] = test system: Escherichia coli; assay: Antibacterial activity against extended spectrum beta-lactamases producing Escherichia coli 10-2 after 18 to 24 hrs by NCCLS method; method in brief: as §1
[17] = test system: Pseudomonas aeruginosa; assay: Antibacterial activity against Pseudomonas aeruginosa 10-9 after 18 to 24 hrs by NCCLS method; method in brief: as §1
[18] = test system: Streptococcus pneumoniae; assay: Antibacterial activity against Streptococcus pneumoniae 10-6 after 18 to 24 hrs by NCCLS method; method in brief: as §1
[19] = test system: Staphylococcus epidermidis; assay: Antibacterial activity against methicillin-resistant Staphylococcus epidermidis 10-13 after 18 to 24 hrs by NCCLS method
Method in brief: (§2)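 Incubated at 35 °C for 18–24 h under NCCLS (M100-S11) standards. MIC was read as the lowest concentration giving complete inhibition of visible bacterial growth.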

[20] = test system: Escherichia coli; assay: Antibacterial activity against Escherichia coli 10-1 after 18 to 24 hrs by NCCLS method; method in brief: as §1
[21] = test system: Streptococcus pneumoniae; assay: Antibacterial activity against Streptococcus pneumoniae 10-1 after 18 to 24 hrs by NCCLS method; method in brief: as §1
[22] = test system: Enterococcus faecalis; assay: Antibacterial activity against Enterococcus faecalis 10-5 after 18 to 24 hrs by NCCLS method; method in brief: as §1
[23] = test system: Staphylococcus aureus; assay: Antibacterial activity against methicillin-resistant Staphylococcus aureus 10-15 after 18 to 24 hrs by NCCLS method; method in brief: as §2
[24] = test system: Enterococcus faecalis; assay: Antibacterial activity against Enterococcus faecalis 10-7 after 18 to 24 hrs by NCCLS method; method in brief: as §1
[25] = test system: Klebsiella pneumoniae; assay: Antibacterial activity against Klebsiella pneumoniae 10-4 after 18 to 24 hrs by NCCLS method; method in brief: as §1
[26] = test system: Staphylococcus aureus; assay: Antibacterial activity against methicillin-sensitive Staphylococcus aureus 10-11 after 18 to 24 hrs by NCCLS method; method in brief: as §1
[27] = test system: Pseudomonas aeruginosa; assay: Antibacterial activity against Pseudomonas aeruginosa 10-20 after 18 to 24 hrs by NCCLS method; method in brief: as §1
[28] = test system: Staphylococcus aureus; assay: Antibacterial activity against Staphylococcus aureus ATCC 2592 after 18 to 24 hrs by NCCLS method; method in brief: as §1
[29] = test system: Staphylococcus epidermidis; assay: Antibacterial activity against methicillin-sensitive Staphylococcus epidermidis 10-15 after 18 to 24 hrs by NCCLS method; method in brief: as §2
[30] = test system: Escherichia coli; assay: Antibacterial activity against Escherichia coli ATCC 25922 after 18 to 24 hrs by NCCLS method; method in brief: as §1
[31] = test system: Escherichia coli; assay: Antibacterial activity against extended spectrum beta-lactamases producing Escherichia coli 10-3 after 18 to 24 hrs by NCCLS method; method in brief: as §1
[32] = test system: Pseudomonas aeruginosa; assay: Antibacterial activity against Pseudomonas aeruginosa 10-12 after 18 to 24 hrs by NCCLS method; method in brief: as §1
[33] = test system: Klebsiella pneumoniae; assay: Antibacterial activity against Klebsiella pneumoniae 10-2 after 18 to 24 hrs by NCCLS method; method in brief: as §1
[34] = test system: Staphylococcus aureus; assay: Antibacterial activity against methicillin-resistant Staphylococcus aureus 10-11 after 18 to 24 hrs by NCCLS method; method in brief: as §2
[35] = test system: Staphylococcus aureus; assay: Antibacterial activity against methicillin-resistant Staphylococcus aureus 10-13 after 18 to 24 hrs by NCCLS method; method in brief: as §2
[36] = test system: Staphylococcus epidermidis; assay: Antibacterial activity against methicillin-resistant Staphylococcus epidermidis 10-10 after 18 to 24 hrs by NCCLS method; method in brief: as §2
[37] = test system: Enterococcus faecium; assay: Antibacterial activity against Enterococcus faecium 10-9 after 18 to 24 hrs by NCCLS method; method in brief: as §1
[38] = test system: Klebsiella pneumoniae; assay: Antibacterial activity against Klebsiella pneumoniae 10-3 after 18 to 24 hrs by NCCLS method; method in brief: as §1

Row | Compound | MIC [1] [µg/mL] | MIC [2] [µg/mL] | MIC [3] [µg/mL] | MIC [4] [µg/mL] | MIC [5] [µg/mL] | MIC [6] [µg/mL] | MIC [7] [µg/mL] | MIC [8] [µg/mL] | MIC [9] [µg/mL] | MIC [10] [µg/mL] | MIC [11] [µg/mL] | MIC [12] [µg/mL] | MIC [13] [µg/mL] | MIC [14] [µg/mL] | MIC [15] [µg/mL] | MIC [16] [µg/mL] | MIC [17] [µg/mL] | MIC [18] [µg/mL] | MIC [19] [µg/mL] | MIC [20] [µg/mL] | further results
1 | COc1ccc(OC)c(CN2CCN(c3cc4c(cc3F)c(=O)c(C(=O)O)cn4C3CC3)CC2)c1 | 16 (≈ 33.2 µM) | > 32 | > 128 | > 128 | 1 (≈ 2.08 µM) | 0.5 (≈ 1.04 µM) | > 128 | > 128 | 16 (≈ 33.2 µM) | 64 (≈ 133 µM) | 16 (≈ 33.2 µM) | 16 (≈ 33.2 µM) | 1 (≈ 2.08 µM) | 128 (≈ 266 µM) | 16 (≈ 33.2 µM) | > 128 | 16 (≈ 33.2 µM) | 64 (≈ 133 µM) | 16 (≈ 33.2 µM) | > 128 | MIC [21]: 8 µg/mL (≈ 16.6 µM); MIC [22]: 16 µg/mL (≈ 33.2 µM); MIC [23]: 16 µg/mL (≈ 33.2 µM); MIC [24]: 16 µg/mL (≈ 33.2 µM); MIC [25]: > 128 µg/mL; MIC [26]: 0.5 µg/mL (≈ 1.04 µM); MIC [27]: 32 µg/mL (≈ 66.5 µM); MIC [28]: 0.5 µg/mL (≈ 1.04 µM); MIC [29]: 16 µg/mL (≈ 33.2 µM); MIC [30]: 1 µg/mL (≈ 2.08 µM); MIC [31]: > 128 µg/mL; MIC [32]: 8 µg/mL (≈ 16.6 µM); MIC [33]: > 128 µg/mL; MIC [34]: 32 µg/mL (≈ 66.5 µM); MIC [35]: 32 µg/mL (≈ 66.5 µM); MIC [36]: 16 µg/mL (≈ 33.2 µM); MIC [37]: 16 µg/mL (≈ 33.2 µM); MIC [38]: 16 µg/mL (≈ 33.2 µM)
2 | COc1ccc(CN2CCN(c3cc4c(cc3F)c(=O)c(C(=O)O)cn4C3CC3)CC2)cc1OC | 4 (≈ 8.31 µM) | 16 (≈ 33.2 µM) | 64 (≈ 133 µM) | > 128 | 4 (≈ 8.31 µM) | 0.125 (≈ 0.26 µM) | > 128 | > 128 | 32 (≈ 66.5 µM) | 16 (≈ 33.2 µM) | 64 (≈ 133 µM) | 32 (≈ 66.5 µM) | 0.25 (≈ 0.519 µM) | > 128 | 64 (≈ 133 µM) | > 128 | 64 (≈ 133 µM) | 32 (≈ 66.5 µM) | 32 (≈ 66.5 µM) | > 128 | MIC [21]: 2 µg/mL (≈ 4.15 µM); MIC [22]: 8 µg/mL (≈ 16.6 µM); MIC [23]: 16 µg/mL (≈ 33.2 µM); MIC [24]: 64 µg/mL (≈ 133 µM); MIC [25]: > 128 µg/mL; MIC [26]: 0.125 µg/mL (≈ 0.26 µM); MIC [27]: 128 µg/mL (≈ 266 µM); MIC [28]: 0.125 µg/mL (≈ 0.26 µM); MIC [29]: 8 µg/mL (≈ 16.6 µM); MIC [30]: 0.5 µg/mL (≈ 1.04 µM); MIC [31]: > 128 µg/mL; MIC [32]: 32 µg/mL (≈ 66.5 µM); MIC [33]: > 128 µg/mL; MIC [34]: 32 µg/mL (≈ 66.5 µM); MIC [35]: 64 µg/mL (≈ 133 µM); MIC [36]: 8 µg/mL (≈ 16.6 µM); MIC [37]: 64 µg/mL (≈ 133 µM); MIC [38]: 16 µg/mL (≈ 33.2 µM)
3 | COc1cccc(CN2CCN(c3cc4c(cc3F)c(=O)c(C(=O)O)cn4C3CC3)CC2)c1OC | 4 (≈ 8.31 µM) | 2 (≈ 4.15 µM) | 128 (≈ 266 µM) | > 128 | 0.25 (≈ 0.519 µM) | 0.03 (≈ 0.0623 µM) | > 128 | > 128 | 32 (≈ 66.5 µM) | 32 (≈ 66.5 µM) | 64 (≈ 133 µM) | 32 (≈ 66.5 µM) | 0.125 (≈ 0.26 µM) | > 128 | > 128 | > 128 | 64 (≈ 133 µM) | 32 (≈ 66.5 µM) | 32 (≈ 66.5 µM) | > 128 | MIC [21]: 2 µg/mL (≈ 4.15 µM); MIC [22]: 8 µg/mL (≈ 16.6 µM); MIC [23]: 16 µg/mL (≈ 33.2 µM); MIC [24]: 32 µg/mL (≈ 66.5 µM); MIC [25]: > 128 µg/mL; MIC [26]: 0.03 µg/mL (≈ 0.0623 µM); MIC [27]: 128 µg/mL (≈ 266 µM); MIC [28]: 0.06 µg/mL (≈ 0.125 µM); MIC [29]: 8 µg/mL (≈ 16.6 µM); MIC [30]: 0.5 µg/mL (≈ 1.04 µM); MIC [31]: > 128 µg/mL; MIC [32]: 32 µg/mL (≈ 66.5 µM); MIC [33]: > 128 µg/mL; MIC [34]: 16 µg/mL (≈ 33.2 µM); MIC [35]: 32 µg/mL (≈ 66.5 µM); MIC [36]: 8 µg/mL (≈ 16.6 µM); MIC [37]: 32 µg/mL (≈ 66.5 µM); MIC [38]: 16 µg/mL (≈ 33.2 µM)
